Assay results: ChEMBL document CHEMBL1147912, “1-(1,3-Benzodioxol-5-ylmethyl)-3-[4-(1H-imidazol-1-yl)phenoxy]-piperidine analogs as potent and selective inhibitors of nitric oxide formation” (Bioorg Med Chem Lett, 2007)

Experiments:
A 172 = assay: Inhibition of nitric oxide formation in human A172 cells; format: functional, cell-based
Outline: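 Human A172 cells were stimulated with cytokines to induce NO formation, with compound present. Nitrite/NO produced was read with Griess reagent and IC50 determined.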

[1] = biological target: Nitric oxide synthase, inducible (Homo sapiens, UniProt P35228); assay: Inhibition of tetracycline-induced iNOS expressed in SF9 cells
Outline: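 SF9 cells transfected with iNOS in a tetracycline-inducible system, expression induced by tetracycline. NOS activity was measured as conversion of radiolabeled arginine to radiolabeled citrulline. IC50 was averaged over at least two separate experiments unless noted otherwise.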

[2] = Clearance in rat at 2 mg/kg, iv; format: ADME, organism-based; set-up: dose 2 mg/kg, route intravenous; conditions: in vivo
Outline: (§1)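 Rat, intravenous dose of 2 mg/kg. Readouts were half-life, clearance, steady-state volume of distribution and AUC to infinity.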

Rattus norvegicus = assay: AUC (infinity) in rat at 2 mg/kg, iv; format: ADME, organism-based, Plasma; set-up: time infinity, dose 2 mg/kg, route intravenous; conditions: in vivo; outline: as §1
[3] = Metabolic stability in rat liver microsomes after 3 hrs; format: ADME, Microsome; conditions: read-out: Stability
Outline: (§2)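 Compound incubated with rat, dog or human liver microsomes for 3 h. Stability was reported as percent parent remaining.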

[4] = Cmax in rat at 10 mg/kg, po; format: ADME, organism-based; set-up: dose 10 mg/kg, route oral; conditions: in vivo
Outline: (§3)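 Rat, oral dose of 10 mg/kg. Readouts were Cmax, terminal half-life, AUC to infinity and oral bioavailability (%F).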

[5] = AUC (infinity) in rat at 10 mg/kg, po; format: ADME, organism-based; set-up: time infinity, dose 10 mg/kg, route oral; conditions: plasma; outline: as §3
[6] = Metabolic stability in dog liver microsomes after 3 hrs; format: ADME, Canis lupus familiaris, Microsome; conditions: read-out: Stability; outline: as §2
[7] = Half life in rat at 10 mg/kg, po; format: ADME, organism-based; set-up: dose 10 mg/kg, route oral; conditions: in vivo; outline: as §3
[8] = Metabolic stability in human liver microsomes after 3 hrs; format: ADME, Microsome; conditions: read-out: Stability; outline: as §2
[9] = Volume of distribution at steady state in rat at 2 mg/kg, iv; format: ADME, organism-based; set-up: dose 2 mg/kg, route intravenous; conditions: in vivo, read-out: Vss; outline: as §1
[10] = Bioavailability in rat at 10 mg/kg, po; format: ADME, organism-based; conditions: in vivo; outline: as §3
[11] = Half life in rat at 2 mg/kg, iv; format: ADME, organism-based; set-up: dose 2 mg/kg, route intravenous; conditions: in vivo; outline: as §1

Nitric oxide synthase, inducible, sequence (P35228 whole entry): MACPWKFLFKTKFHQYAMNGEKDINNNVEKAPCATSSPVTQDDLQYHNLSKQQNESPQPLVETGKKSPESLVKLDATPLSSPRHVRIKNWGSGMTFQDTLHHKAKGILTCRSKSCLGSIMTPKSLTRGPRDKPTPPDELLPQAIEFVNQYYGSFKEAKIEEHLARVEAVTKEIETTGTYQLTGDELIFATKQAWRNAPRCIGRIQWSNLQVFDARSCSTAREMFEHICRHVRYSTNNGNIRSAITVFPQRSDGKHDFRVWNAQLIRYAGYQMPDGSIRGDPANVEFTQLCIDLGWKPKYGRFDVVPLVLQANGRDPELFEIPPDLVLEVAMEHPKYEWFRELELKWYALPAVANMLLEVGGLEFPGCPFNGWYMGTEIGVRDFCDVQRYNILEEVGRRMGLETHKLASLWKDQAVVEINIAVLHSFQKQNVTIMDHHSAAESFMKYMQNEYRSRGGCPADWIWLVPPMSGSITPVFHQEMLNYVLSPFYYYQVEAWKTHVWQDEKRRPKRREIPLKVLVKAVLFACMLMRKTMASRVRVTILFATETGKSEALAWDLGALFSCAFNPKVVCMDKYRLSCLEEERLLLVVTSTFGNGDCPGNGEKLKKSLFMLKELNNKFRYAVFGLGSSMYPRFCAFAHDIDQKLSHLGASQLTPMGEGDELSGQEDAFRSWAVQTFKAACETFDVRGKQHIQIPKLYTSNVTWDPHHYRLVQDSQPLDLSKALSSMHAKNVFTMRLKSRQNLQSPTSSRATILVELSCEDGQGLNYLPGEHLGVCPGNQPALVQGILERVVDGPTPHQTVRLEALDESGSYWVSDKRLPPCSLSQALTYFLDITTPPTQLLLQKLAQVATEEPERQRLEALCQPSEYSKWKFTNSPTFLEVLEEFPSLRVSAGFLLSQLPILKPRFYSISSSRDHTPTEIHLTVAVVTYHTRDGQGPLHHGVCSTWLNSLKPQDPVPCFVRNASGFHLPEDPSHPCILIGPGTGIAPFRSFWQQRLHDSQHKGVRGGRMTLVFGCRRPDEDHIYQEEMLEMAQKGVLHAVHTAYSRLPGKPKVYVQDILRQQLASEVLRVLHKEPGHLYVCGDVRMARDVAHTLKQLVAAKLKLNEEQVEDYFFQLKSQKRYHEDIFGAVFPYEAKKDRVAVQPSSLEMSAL

Compound CC1CCCCN1CCCNC(=O)CN(CCOc1ccc(-n2ccnc2)cc1)Cc1ccc2c(c1)OCO2 (stereo unspecified) has an IC50 (A 172) of 1600 nM.
With c1cn(-c2ccc(OC3CCN(Cc4ccc5c(c4)OCO5)C3)cc2)cn1 (stereo unspecified) the IC50 (A 172) was 4200 nM.
With O=C(O)CN(CCOc1ccc(-n2ccnc2)cc1)Cc1ccc2c(c1)OCO2 the IC50 (A 172) was > 10000 nM.
With c1cn(-c2ccc(OCCNCc3ccc4c(c3)OCO4)cc2)cn1 the IC50 (A 172) was 240 nM.
c1cn(-c2ccc(OC3CCCCN(Cc4ccc5c(c4)OCO5)C3)cc2)cn1 (stereo unspecified) gave an IC50 (A 172) of 78 nM.
c1cn(-c2ccc(OC3CCCN(Cc4ccc5c(c4)OCO5)C3)nn2)cn1 (stereo unspecified) gave an IC50 [1] of 590 nM and an IC50 (A 172) of 52 nM.
For c1cn(-c2ccc(O[C@@H]3CCCN(Cc4ccc5c(c4)OCO5)C3)cc2)cn1, the IC50 (A 172) was 1700 nM.
c1cn(-c2ccc(OCC3CCCCN3Cc3ccc4c(c3)OCO4)cc2)cn1 (stereo unspecified) showed an IC50 [1] of 2200 nM and an IC50 (A 172) of 100 nM.
For c1cn(-c2ccc(O[C@H]3CCN(Cc4ccc5c(c4)OCO5)C3)cc2)cn1, the IC50 (A 172) was 1600 nM.
With O=C(CN(CCOc1ccc(-n2ccnc2)cc1)Cc1ccc2c(c1)OCO2)NCc1ccc(C(F)(F)F)cc1 the IC50 (A 172) was 1800 nM.
Work on c1cn(-c2ccc(OC[C@H]3CCCN3Cc3ccc4c(c3)OCO4)cc2)cn1 yielded an IC50 [1] of 1200 nM and an IC50 (A 172) of 250 nM.
With c1cn(-c2ccc(O[C@H]3CCCN(Cc4ccc5c(c4)OCO5)C3)cc2)cn1 the clearance [2] was 128 mL/min/kg, the AUC (Rattus norvegicus) was 280 ng·h/mL and the remaining at 3 h [3] was 47%. It also gave a Cmax [4] of 800 ng/mL, an IC50 [1] of 72 nM and an AUC(0-inf) [5] of 2600 ng·h/mL. It also gave an IC50 (A 172) of 9 nM, a remaining at 3 h [6] of 89% and a half-life [7] of 2.9 h. For the same compound, the remaining at 3 h [8] was 31%, the Vd [9] was 21 L/kg and the bioavailability [10] was 100%. The half-life [11] was 2.2 h.
With c1cn(-c2ccc(O[C@@H]3CCN(Cc4ccc5c(c4)OCO5)C3)cc2)cn1 the IC50 (A 172) was > 10000 nM.
In the case of c1cn(-c2ccc(NC3CCCN(Cc4ccc5c(c4)OCO5)C3)cc2)cn1 (stereo unspecified), the IC50 [1] is reported as 120 nM and the IC50 (A 172) is reported as 10 nM.
With CCOC(=O)CN(CCOc1ccc(-n2ccnc2)cc1)Cc1ccc2c(c1)OCO2 the IC50 (A 172) was 1200 nM.
For c1cn(-c2ccc(OCC3CCCN(Cc4ccc5c(c4)OCO5)C3)cc2)cn1 (stereo unspecified), the IC50 (A 172) was > 10000 nM.
O=C(CN(CCOc1ccc(-n2ccnc2)cc1)Cc1ccc2c(c1)OCO2)NCc1ccc2c(c1)OCO2 showed an IC50 (A 172) of 640 nM.
Compound c1cn(-c2ccc(OCCN(Cc3ccc4c(c3)OCO4)Cc3ccc4c(c3)OCO4)cc2)cn1 has an IC50 (A 172) of 1500 nM.
c1cn(-c2ccc(OC3CCCN(Cc4ccc5c(c4)OCO5)C3)cc2)cn1 (stereo unspecified) gave an IC50 [1] of 250 nM and an IC50 (A 172) of 57 nM.
